FXN GAA850 act: activators of GAA850 frataxin (FXN) promoter; HEK293 lucGAA850 FXN promoter luciferase reporter, 24 h; percent of 10 µM SAHA response; activation, % at 6 µM; actives 0.56% (n = 360,000); AID 540364;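 active = activation above the average of all compounds screened plus 3 SD, cutoff fixed separately per campaign, cut at about 7.5% in these data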;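 also: 0% = DMSO wells and 100% = 10 µM SAHA wells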
HIF act: HIF pathway transcriptional activation; U2OS HRE-luciferase reporter, luminescence; normalized: DMSO 0%, desferrioxamine 100%; activation, % at 7.5 µM (by protocol); AID 1910; actives 0.32% (n = 300,000);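 active = mean activation of at least 10% of the iron chelator positive control signal, with at least half of replicates also reaching 10%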
ABCB6 inh 2: blocks the human ABCB6 transporter; Q9NP58; K562-ABCB6 porphyrin accumulation, flow cytometry, 1 h; active compounds read low; fluorescence ratio to DMSO, % at 10 µM; actives 0.19% (n = 360,000); AID 602162;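 active = fluorescence ratio to DMSO below 75%, the collection mean minus 3 SD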;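 also: signal is porphyrin accumulated inside mitochondria; 100% equals median channel fluorescence of DMSO control wells; lower ratio means ABCB6 inhibition with less porphyrin fluorescence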
SR-BI DiI-HDL act: activators of SR-BI mediated HDL lipid uptake. CHO ldlA[mSR-BI] cells, DiI-HDL uptake fluorescence, 3 h; 100 = double the neutral-control signal. activation, % at 12.5 µM. actives 0.096% (n = 320,000);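 active = mean replicate activation of at least 60% and every replicate at or above 60%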;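 also: 0% = median plate neutral-control signal and 100% = twice that signal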
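System: CHO ldlA[mSR-BI] cells / Medium: HEPES-buffered (25 mM, pH 7.4) F12 plus 0.5% BSA / Probe or stimulus: labelled HDL, 10 µg/mL / Doses: single compound concentration, delivered by pin transfer / Schedule: 3 h, 37 °C / Measured by: DiI fluorescence, bottom read / Measure: cell-associated DiI fluorescence as measure of HDL uptake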
SR-BI DiI inh: mouse SR-BI HDL lipid transfer inhibition; inhibition, % at 12.5 µM; ldlA[mSR-BI] CHO cells, DiI-HDL uptake fluorescence, 3 h; actives 0.96% (n = 320,000); Q61009;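 active = mean replicate inhibition of at least 70% and a set share of replicates each scoring 70 or more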;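 also: 0% = median of neutral control wells and 100% = median of positive control wells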
Target sequence (Q61009 whole entry, looked up): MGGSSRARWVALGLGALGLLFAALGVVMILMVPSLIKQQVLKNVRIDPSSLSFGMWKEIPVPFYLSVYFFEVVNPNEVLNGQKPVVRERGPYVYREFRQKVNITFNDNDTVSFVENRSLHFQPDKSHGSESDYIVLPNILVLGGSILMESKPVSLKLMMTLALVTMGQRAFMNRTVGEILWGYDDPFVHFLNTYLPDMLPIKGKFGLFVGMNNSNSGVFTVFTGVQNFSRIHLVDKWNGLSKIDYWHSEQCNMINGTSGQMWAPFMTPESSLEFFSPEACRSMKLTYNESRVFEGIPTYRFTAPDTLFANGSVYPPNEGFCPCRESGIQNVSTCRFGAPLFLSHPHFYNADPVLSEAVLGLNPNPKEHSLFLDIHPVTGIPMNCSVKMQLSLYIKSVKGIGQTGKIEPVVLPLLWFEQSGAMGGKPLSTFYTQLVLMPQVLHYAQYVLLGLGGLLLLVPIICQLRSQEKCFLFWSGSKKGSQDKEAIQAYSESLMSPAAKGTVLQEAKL
AHR act: activators of human aryl hydrocarbon receptor. P35869. AHR-responsive luciferase reporter cells, luminescence. activation, % at 5 µM. actives 2.5% (n = 320,000). AID 2796; in the data active = activation above about 47%;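 also: 0% = vehicle wells and 100% = reference agonist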
* = called active by the depositor; · = not tested or not shown. Sampled rows, rich in hits. Any-hit rate of the full collection: about 3.9%.

SMILES	FXN GAA850 act	HIF act	ABCB6 inh 2	SR-BI DiI-HDL act	SR-BI DiI inh	AHR act
Cc1c(C)n(CCc2ccccc2)c2ncnc(NN)c12	3	-19	97	-47	47	19
Cc1nnsc1SCC(=O)O	0	0	98	-10	10	0
CCOC(=O)c1cc2c(=O)n3ccccc3nc2n(CCCOC)c1=NC(=O)C(C)(C)C	4	0	103	-14	14	-4
Cc1ccc(NC(=O)Nc2cc(S(C)(=O)=O)ccc2Cl)cc1	4	2	93	16	-16	47*
COc1ccc(CCNC(=O)c2cc([N+](=O)[O-])cc([N+](=O)[O-])c2)cc1OC	0	1	102	-73	73*	·
COc1ccc(-n2cc3c(-c4cccc(Br)c4)nnc(C)c3n2)cc1	3	-1	199	-52	52	61*
C/C(=N\NC(N)=S)c1ccccc1	1	0	95	-86	86*	0
C=CCOc1nc(-c2ccncc2)nc2ccccc12	2	0	92	-9	9	52*
COc1ccc(Cl)cc1NC(=O)c1[nH]c(C)c(C(C)=O)c1C	4	1	90	-9	9	68*
O=S(=O)(NNc1ncc(C(F)(F)F)cc1Cl)c1ccccc1	2	·	101	-27	27	69*
O=C(c1ccc2c(c1)OCO2)C1CCCN(Cc2cccn2-c2cccnc2)C1 (centres undefined)	-1	0	95	12	-12	49*
O=c1[nH]c(CS(=O)(=O)c2ccccc2)nc2ccccc12	-1	0	95	19	-19	74*
CN1CC(=O)N2C(c3cccc([N+](=O)[O-])c3)c3[nH]c4ccccc4c3C[C@H]2C1=O (some centres undefined)	-3	0	98	-80	80*	19
CSc1nc(SCC(=O)NCc2ccco2)c2c3c(sc2n1)CN(C)CC3	-1	0	72*	7	-7	0
O=C(CCC(=O)c1ccc(Cl)cc1)NCc1ccccc1	1	-1	101	5	-5	0
COc1ccc(NC(=O)CN(c2ccc(OC)cc2)S(=O)(=O)c2c(C)nn(C)c2C)cc1	1	0	92	-6	6	3
Cc1ccc(N/N=C(\C#N)C(=N)N2CCCCCC2)cc1	2	-4	102	-12	12	26
Cc1cccc(N2CCN(C(=O)C3CCN(c4ncnc5c4nc4n5CCCCC4)CC3)CC2)c1C	-1	1	91	-74	74*	-1
O=C(CN1CCN(c2ccc(O)cc2)CC1)Nc1ccccc1C(=O)NCCc1ccccc1	-3	·	93	-19	19	74*
COc1ccc2nc(NC(=O)CSc3nnnn3C)sc2c1	3	4	96	-8	8	15
Cc1ccc(NC(=O)c2sc(N)nc2C)cc1	4	2	96	24	-24	61*
COc1ccc(-c2c(C)n([O-])c3c([n+]2=O)CCCC3)c(OC)c1	1	0	75	15	-15	-2
N#Cc1nc(COc2ccccc2)oc1NCCCn1ccnc1	1	·	95	3	-3	79*
Cc1ccc(Nc2ncnc(-n3cccc3)n2)cc1Cl	7	3	104	-18	18	58*
CC1CN(C(=S)Nc2cccc([N+](=O)[O-])c2)CC(C)O1 (centres undefined)	2	·	93	-10	10	·
SMILES	FXN GAA850 act	HIF act	ABCB6 inh 2	SR-BI DiI-HDL act	SR-BI DiI inh	AHR act
O=C(Nc1ccccc1N1CCCC1)c1cccc(F)c1	1	0	100	-27	27	3
CCOc1ccc(NC(=O)CCSc2nnc(C)s2)cc1	-1	1	92	17	-17	0
O=C(NC(=S)Nc1nc2ccccc2s1)c1cccs1	5	2	272	14	-14	72*
CC(C)CCN1C(Nc2ccccc2)=NC[C@@H]1C	0	0	102	2	-2	-5
O=c1c(-c2ccco2)[n+]([O-])c2ccccc2n1OCc1ccccc1F	-1	0	96	-12	12	9
COc1ccc(-c2cn3cccc(C)c3n2)cc1F	7	2	106	-20	20	70*
COC(=O)c1cc(NC(=S)Nc2cc(Cl)cc(Cl)c2)cc(C(=O)OC)c1	2	0	120	-86	86*	4
CCOC(=O)c1c(S(=O)(=O)NCc2cccs2)c(C)n(C)c1C	1	1	102	26	-26	-1
C/C(=N\NC(=O)OC(C)(C)C)c1ccc(-n2ccnc2)cc1	2	0	100	-18	18	68*
NS(=O)(=O)c1ccc(CCNCc2ccccc2OCc2ccc(Cl)cc2)cc1	-3	-2	90	15	-15	4
CCCNc1nc(Nc2ccc(C)cc2)nc(N2CCCC2)n1	3	0	77	-16	16	50*
CS(=O)(=O)N1CCN(c2ccccc2NC(=O)c2cc3ccccc3o2)CC1	-1	0	91	-75	75*	33
COc1ccc2oc(C)c(C(=O)c3ccccc3)c2c1	0	1	103	·	·	-3
CCOC(=O)c1sc(NS(=O)(=O)c2ccc(C)cc2)nc1C	-1	0	105	43	-43	-1
Cc1occc1C(=O)Nc1ccc([N+](=O)[O-])cc1Br	2	0	97	-26	26	4
COc1ccc(C)cc1NC(=O)c1cccc(-c2ccc(OC(C)=O)cc2)c1	0	-1	93	-77	77*	1
CCCC(C)NC(=O)c1cccc(Oc2ccccc2)c1 (centres undefined)	6	2	95	18	-18	3
C#CCOCCOCCOCCNc1nc(N2CCN(C(=O)Cn3cc(CCCN=C(N)N)nn3)CC2)nc(N2CCN(C(=O)[C@H]([C@@H](C)O)n3cc(CCCCN)nn3)CC2)n1	-1	·	109	-2	2	1
CCn1c(O)c(/C=C2\C=Nc3ccccc32)sc1=O	6	1	102	13	26	76*
O=C(NCCOC(=O)c1ccc(Cl)c(S(=O)(=O)N2CCCCC2)c1)c1ccncc1	1	-2	89	-14	14	1
CCCc1nc2ccccc2c(=O)n1/N=C/c1ccccc1O	-1	13*	99	-41	41	-1
